Converted amounts (≈) assume the structure as drawn. Values belong to the compound of their own block, whether it stands above or below them. The source made the active and inactive calls. No cut-off for these calls is given here.
What was measured:
[1] = tested on: Respiratory syncytial virus; test: Potency shift index, ratio of EC50 for respiratory syncytial virus A2 infected in human Hep2 in presence of 1.5 mg/mL Alpha-1-acid glycoprotein to EC50 for respiratory syncytial virus A2 infected in human Hep2 in absence of Alpha-1-acid glycoprotein; assay type: functional
[2] = Elimination half life in Sprague-Dawley rat at 2 mg/kg, iv; assay type: ADME, organism-based; design: dose 2 mg/kg, route intravenous; conditions: in vivo, read-out: beta t1/2 (converted)
[3] = Plasma clearance in Sprague-Dawley rat at 2 mg/kg, iv; assay type: ADME, organism-based; design: dose 2 mg/kg, route intravenous
[4] = Apparent volume of distribution in Sprague-Dawley rat at 2 mg/kg, iv; assay type: ADME, organism-based; design: dose 2 mg/kg, route intravenous; conditions: in vivo, read-out: Vz
[5] = tested on: Respiratory syncytial virus; test: Antiviral activity against respiratory syncytial virus A2 infected in human Hep2 cells assessed as reduction in virus-induced cytopathic effect after 5 days by MTT assay; assay type: functional, organism-based; conditions: A2, HEp-2, 120 h
Method in brief: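 HEp2 cells (1.0 × 10⁴/well) infected at low moi (RSV A2 at moi 0.01) and added to serial compound dilutions; incubated 5 days at 37 °C, 5% CO₂. CPE read by MTT (1 mg/ml) metabolism after 2 h incubation.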

[6] = tested on: Respiratory syncytial virus; test: Antiviral activity against respiratory syncytial virus Long infected in human Hep2 cells assessed as reduction in virus-induced cytopathic effect after 5 days by MTT assay; assay type: functional, organism-based; conditions: HEp-2, 120 h
[7] = tested on: Respiratory syncytial virus; test: Antiviral activity against respiratory syncytial virus B1 infected in human Hep2 cells assessed as reduction in virus-induced cytopathic effect after 5 days by MTT assay; assay type: functional, organism-based; conditions: B1, HEp-2, 120 h
[8] = Lipophilicity, log D of the compound at pH 7.4 by chromatography; assay type: physicochemical; conditions: buffer
Method in brief: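 Effective logD measured chromatographically on an LC-ABZ column, octanol-saturated mobile phase at pH 7.4.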

[9] = Kinetic solubility in 0.01M HCl buffer at pH 2.0 by nephelometry; assay type: physicochemical; conditions: read-out: Kinetic_solubility
Method in brief: (§1)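 Compound dissolved in DMSO and added to 0.01 M HCl (pH 2) or pH 6.5 isotonic phosphate buffer, 1% final DMSO. Solubility range determined by nephelometry.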

[10] = Kinetic solubility in isotonic phosphate buffer at pH 6.5 by nephelometry; assay type: physicochemical; conditions: read-out: Kinetic_solubility; method in brief: as §1
[11] = Elimination half life in Sprague-Dawley rat at 5.1 mg/kg, iv; assay type: ADME, organism-based; design: dose 5.1 mg/kg, route intravenous; conditions: in vivo, read-out: beta t1/2 (converted)
[12] = Plasma clearance in Sprague-Dawley rat at 5.1 mg/kg, iv; assay type: ADME, organism-based; design: dose 5.1 mg/kg, route intravenous
[13] = Apparent volume of distribution in Sprague-Dawley rat at 5.1 mg/kg, iv; assay type: ADME, organism-based; design: dose 5.1 mg/kg, route intravenous; conditions: in vivo, read-out: Vz
[14] = Elimination half life in Sprague-Dawley rat at 19 mg/kg, po; assay type: ADME, organism-based; design: dose 19 mg/kg, route oral; conditions: in vivo, read-out: beta t1/2 (converted)
Method in brief: (§2)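 Male Sprague Dawley rats, n = 2, oral dose as suspension in hydroxypropylmethylcellulose, in carboxymethylcellulose, or in 0.5% HPMC/0.5% benzyl alcohol/0.4% Tween80. Cmax (µM), T1/2 and F (%) derived from plasma levels.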

[15] = Cmax in Sprague-Dawley rat at 19 mg/kg, po; assay type: ADME, organism-based; design: dose 19 mg/kg, route oral; conditions: in vivo; method in brief: as §2
[16] = Oral bioavailability in Sprague-Dawley rat at 19 mg/kg; assay type: ADME, organism-based; conditions: in vivo; method in brief: as §2
[17] = Elimination half life in Sprague-Dawley rat at 8.8 mg/kg, iv; assay type: ADME, organism-based; design: dose 8.8 mg/kg, route intravenous; conditions: in vivo, read-out: beta t1/2 (converted)
[18] = Plasma clearance in Sprague-Dawley rat at 8.8 mg/kg, iv; assay type: ADME, organism-based; design: dose 8.8 mg/kg, route intravenous
[19] = Apparent volume of distribution in Sprague-Dawley rat at 8.8 mg/kg, iv; assay type: ADME, organism-based; design: dose 8.8 mg/kg, route intravenous; conditions: in vivo, read-out: Vz
[20] = tested on: Respiratory syncytial virus; test: Antiviral activity against respiratory syncytial virus A2 by plaque reduction assay; assay type: functional, organism-based
[21] = tested on: Respiratory syncytial virus; test: Antiviral activity against respiratory syncytial virus A2 by yield reduction assay; assay type: functional, organism-based
[22] = tested on: Respiratory syncytial virus; test: Antiviral activity against respiratory syncytial virus A2 assessed as inhibition of early virus replication cycle by time of addition assay; assay type: functional, organism-based
[23] = Oral bioavailability in dog; assay type: ADME, organism-based, Canis lupus familiaris; conditions: in vivo
[24] = tested on: Respiratory syncytial virus; test: Resistance index, ratio of EC50 for drug resistant respiratory syncytial virus B1 expressing F protein L141F mutant to EC50 for wild type Respiratory syncytial virus B1; assay type: functional
[25] = tested on: Respiratory syncytial virus; test: Resistance index, ratio of EC50 for drug resistant respiratory syncytial virus Long expressing F protein Q494L mutant to EC50 for wild type Respiratory syncytial virus Long
[26] = tested on: Respiratory syncytial virus; test: Resistance index, ratio of EC50 for VP-14637 resistant respiratory syncytial virus Long expressing F protein D489Y mutant to EC50 for wild type Respiratory syncytial virus Long
[27] = Cytotoxicity against human Hep2 cells assessed as reduction in cell viability after 5 days by MTT assay; assay type: cell-based, HEp-2
Method in brief: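 Uninfected HEp2 cells (1.0 × 10⁴/well) exposed to serial compound dilutions for 5 days at 37 °C, 5% CO₂. Viability read by MTT (1 mg/ml) metabolism after 2 h incubation.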

[28] = Elimination half life in Sprague-Dawley rat at 2.1 mg/kg, iv; assay type: ADME, organism-based; design: dose 2.1 mg/kg, route intravenous; conditions: in vivo, read-out: beta t1/2 (converted)
Method in brief: (§3)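 Male Sprague Dawley rats given one IV dose. 3.1 mg/kg: n = 1, in 40% propylene glycol, 10% ethanol and 0.4% Tween80 in water. 2.1 mg/kg: n = 2, in 20 mM citrate (pH 2.6) with 5% glucose and 10% DMSO. Total clearance, Vz and T1/2 derived from plasma levels.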

[29] = Total clearance in Sprague-Dawley rat at 2.1 mg/kg, iv; assay type: ADME, organism-based; design: dose 2.1 mg/kg, route intravenous; conditions: in vivo; method in brief: as §3
[30] = Apparent volume of distribution in Sprague-Dawley rat at 2.1 mg/kg, iv; assay type: ADME, organism-based; design: dose 2.1 mg/kg, route intravenous; conditions: in vivo, read-out: Vz; method in brief: as §3
[31] = Cmax in Sprague-Dawley rat at 21 mg/kg, po; assay type: ADME, organism-based; design: dose 21 mg/kg, route oral; conditions: in vivo
Method in brief: (§4)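 Male Sprague Dawley rats, n = 2, oral dose as suspension with carboxymethylcellulose. Cmax (µM), T1/2 and F (%) derived from plasma levels.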

[32] = Half life in Sprague-Dawley rat at 21 mg/kg, po; assay type: ADME, organism-based; design: dose 21 mg/kg, route oral; conditions: in vivo; method in brief: as §4
[33] = Oral bioavailability in Sprague-Dawley rat at 21 mg/kg; assay type: ADME, organism-based; conditions: in vivo; method in brief: as §4
[34] = Elimination half life in Sprague-Dawley rat at 3.1 mg/kg, iv; assay type: ADME, organism-based; design: dose 3.1 mg/kg, route intravenous; conditions: in vivo, read-out: beta t1/2 (converted); method in brief: as §3
[35] = Total clearance in Sprague-Dawley rat at 3.1 mg/kg, iv; assay type: ADME, organism-based; design: dose 3.1 mg/kg, route intravenous; conditions: in vivo; method in brief: as §3
[36] = Apparent volume of distribution in Sprague-Dawley rat at 3.1 mg/kg, iv; assay type: ADME, organism-based; design: dose 3.1 mg/kg, route intravenous; conditions: in vivo, read-out: Vz; method in brief: as §3
[37] = Cmax in Sprague-Dawley rat at 18 mg/kg, po; assay type: ADME, organism-based; design: dose 18 mg/kg, route oral; conditions: in vivo; method in brief: as §4
[38] = Half life in Sprague-Dawley rat at 18 mg/kg, po; assay type: ADME, organism-based; design: dose 18 mg/kg, route oral; conditions: in vivo; method in brief: as §4
[39] = Oral bioavailability in Sprague-Dawley rat at 18 mg/kg; assay type: ADME, organism-based; conditions: in vivo; method in brief: as §4

Compound: O=C(c1cccnc1)N1CCN2C(=O)c3ccncc3[C@]12c1ccc(Cl)cc1 [BTA-9881]
EC50 [5]: 48 nM
EC50 [6]: 59 nM
EC50 [7]: 160 nM
chromatographic logD [8]: 2.1
solubility kinetic [9]: > 100 µg/mL
solubility kinetic [10]: 50 µg/mL (≈ 128 µM)
half-life [17]: 4.5 h
clearance [18]: 4.5 mL/min/kg
Vd [19]: 1.7 L/kg
half-life [14]: 4.5 h
Cmax [15]: 23 µM
bioavailability [16]: 100%
Activity [20]: Active
Activity [21]: Active
Activity [22]: Active
bioavailability [23]: 100%
Ratio EC50 [24]: >100
Ratio EC50 [25]: 40
Ratio EC50 [26]: >1800

Compound: O=C(c1ccc(F)nc1)N1CCN2C(=O)c3cc[n+]([O-])cc3C12c1ccc(Cl)cc1 (racemic)
EC50 [5]: 150 nM
CC50 at 120 h [27]: > 17000 nM
half-life [28]: 1.7 h
clearance [29]: 7.9 mL/min/kg
Vd [30]: 1.2 L/kg
Cmax [31]: 2.5 µM
half-life [32]: 20 h
bioavailability [33]: 85%

Compound: O=c1n(Cc2nc3ccccc3n2CCCCO)c2cnccc2n1C1CC1
Ratio EC50 [24]: >345
Ratio EC50 [25]: 10
Ratio EC50 [26]: >20000

Compound: O=C(c1ccc(F)cc1)N1CCN2C(=O)c3cc[n+]([O-])cc3C12c1ccc(Cl)cc1 (racemic)
half-life [2]: 6.5 h
clearance [3]: 2.4 mL/min/kg
Vd [4]: 1.3 L/kg

The next lines start with results.

half-life [2]: > 24 h
clearance [3]: 2.7 mL/min/kg
Vd [4]: 6 L/kg
Compound: O=C(c1ccc(F)cc1)N1CCN2C(=O)c3ccncc3C12c1ccc(Cl)cc1 (racemic)
Ratio EC50 [1]: 7.2

chromatographic logD [8]: 2.7
solubility kinetic [9]: > 100 µg/mL
solubility kinetic [10]: 25 µg/mL (≈ 61.2 µM)
half-life [11]: 11 h
clearance [12]: 4.3 mL/min/kg
Vd [13]: 3.8 L/kg
half-life [14]: 9.3 h
Cmax [15]: 8.8 µM
bioavailability [16]: 75%
Compound: O=C(c1ccc(F)nc1)N1CCN2C(=O)c3ccncc3[C@]12c1ccc(Cl)cc1
EC50 [5]: 75 nM
EC50 [6]: 130 nM
EC50 [7]: 290 nM

chromatographic logD [8]: 3
solubility kinetic [9]: > 100 µg/mL
solubility kinetic [10]: 25 µg/mL (≈ 54.1 µM)
Compound: Cn1cc(C(=O)N2CCN3C(=O)c4ccncc4[C@@]32c2ccc(Cl)cc2)c(C(F)(F)F)n1
EC50 [5]: 7.2 nM
EC50 [6]: 6.4 nM
EC50 [7]: 100 nM

half-life [34]: 11 h
clearance [35]: 2.2 mL/min/kg
Vd [36]: 2.1 L/kg
Cmax [37]: 9.3 µM
half-life [38]: 11 h
bioavailability [39]: 57%
Compound: Cn1cc(C(=O)N2CCN3C(=O)c4cc[n+]([O-])cc4[C@@]32c2ccc(Cl)cc2)c(C(F)(F)F)n1
EC50 [5]: 10 nM
CC50 at 120 h [27]: > 5000 nM

Reference: ChEMBL document CHEMBL3393003, “1,2,3,9b-Tetrahydro-5H-imidazo[2,1-a]isoindol-5-ones as a new class of respiratory syncytial virus (RSV) fusion inhibitors. Part 2: identification of BTA9881 as a preclinical candidate” (Bioorg Med Chem Lett, 2015)
